The chains are these.
B1: Osa-1-4 twister ribozyme (parent)
chain: CCGCCUAACACUGCCAAUGCCGGUCCCAAGCCCGGAUAAAAGUGGAGGGGGCGG

In the data set the parent is B1. Kind of data set: self-cleavage, relative activity (ratio to wild type); higher = more cleavage; co-transcriptional. An outline of the steps:
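Values are relative activity: the fraction cleaved, normalised to wild type. A doped DNA template for a 54-nucleotide twister ribozyme from Oryza sativa had 97 % wild-type base and 1 % of each other base at the 48 positions downstream of the cleavage site. The RNA was transcribed in vitro for 2 h at 37 °C so that it could cleave itself co-transcriptionally, then sequenced deeply, with cleavage status scored from the presence or absence of upstream sequence in reads.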
Take CCGCCUAACACUGCCAAUGCCGGUCCCAAGCCCGGAUAAAACUGGAGUGGGCGG: the self-cleavage was 0.04.
As for CCGCCUAACACUGCCAAUGCCGGUCCCAAGCCCGGAUAAAACUGGAGAGGGCGG, the self-cleavage came out at 0.05.
With CCGCCUAACACUGCCAAUGCCGGUCCCAAGCCCGGAUAAAACUGGAGCGGGCGG, the self-cleavage was 0.07.
With CCGCCUAACACUGCCAAUGCCGGUCCCAAGCCCGGAUAAAAAGGGAGGGGGCGG the figure was 0.16.
Take CCGCCUAACACUGCCAAUGCCGGUCCCAAGCCCGGAUAAAAAAGGAGGGGGCGG: the self-cleavage turned out to be 0.16.
With CCGCCUAACACUGCCAAUGCCGGUCCCAAGCCCGGAUAAAAACGGAGGGGGCGG the figure was 0.11; with CCGCCUAACACUGCCAAUGCCGGUCCCAAGCCCGGAUAAAAAUGGAGGGGGCAG, 0.58.
In the case of CCGCCUAACACUGCCAAUGCCGGUCCCAAGCCCGGAUAAAAAUGGAGGGGGCCG, the self-cleavage worked out at 0.1.
On to CCGCCUAACACUGCCAAUGCCGGUCCCAAGCCCGGAUAAAAAUGGAGGGGGCUG, for which the self-cleavage is 0.19.
CCGCCUAACACUGCCAAUGCCGGACCCAAGCCCGGAUAAAAAUGGAGGGGGCGG: the self-cleavage was 0.05.
In the case of CCGCCUAACACUGCCAAUGCCGGGCCCAAGCCCGGAUAAAAAUGGAGGGGGCGG, the self-cleavage came to 0.03.
For CCGCCUAACACUGCCAAUGCCGGCCCCAAGCCCGGAUAAAAAUGGAGGGGGCGG, the self-cleavage came to 0.06.
Turning to CCGCCUAACACAGCCAAUGCCGGUCCCAAGCCCGGAUAAAUGUGGAGGGGGCGG, the self-cleavage turned out to be 1.05.
As to CCGCCUAACACCGCCAAUGCCGGUCCCAAGCCCGGAUAAAUGUGGAGGGGGCGG, the self-cleavage came to 0.91.
With CCGCCUAACACGGCCAAUGCCGGUCCCAAGCCCGGAUAAAUGUGGAGGGGGCGG, the self-cleavage turned out to be 0.69.
As for CCGCCUAACACUGCCAAUGCCGGUCCCAAGCCCGGAAAAAAAUGGAGGGGGCGG, the self-cleavage is 0.51.
Regarding CCGCCUAACACUGCCAAUGCCGGUCCCAAGCCCGGAGAAAAAUGGAGGGGGCGG, the self-cleavage was 0.89.
With CCGCCUAACACUGCCAAUGCCGGUCCCAAGCCCGGACAAAAAUGGAGGGGGCGG the figure was 0.88; with CCGCCUAACACUGCCAAUGCCGGUCCCAAGCCCGGAUAAAACUGGAUGGGGCGG, 0.06; with CCGCCUAACACUGCCAAUGCCGGUCCCAAGCCCGGAUAAAACUGGAAGGGGCGG, 0.06.
CCGCCUAACACUGCCAAUGCCGGUCCCAAGCCCGGAUAAAACUGGACGGGGCGG: the self-cleavage amounted to 0.06.
On to CCGCCUAACACUGCCAACGCCGGUCCCAAGCCCGGAUAAAAAUGGAGGGGGCGG, for which the self-cleavage turned out to be 0.44.
With CCGCCUAACACUGCCAAGGCCGGUCCCAAGCCCGGAUAAAAAUGGAGGGGGCGG the figure was 0.66.
In the case of CCGCCUAACACUGCCAAAGCCGGUCCCAAGCCCGGAUAAAAAUGGAGGGGGCGG, the self-cleavage came out at 0.71.
With CCGCCUAACACUGCCAAUGCCGGUCCCAAGCCCGGAUAAAAAUGCAGGGGGCGG, the self-cleavage was found to be 0.05.
For the variant CCGCCUAACACUGCCAAUGCCGGUCCCAAGCCCGGAUAAAAAUGUAGGGGGCGG, the self-cleavage was 0.05.
With CCGCCUAACACUGCCAAUGCCGGUCCCAAGCCCGGAUAAAAAUGAAGGGGGCGG the figure was 0.08; with CCGCCUAACACUGCCAAUGCCGGACCCAAGCCCGGAUAAAUGUGGAGGGGGCGG, 0.22; with CCGCCUAACACUGCCAAUGCCGGGCCCAAGCCCGGAUAAAUGUGGAGGGGGCGG, 0.02.
Take CCGCCUAACACUGCCAAUGCCGGCCCCAAGCCCGGAUAAAUGUGGAGGGGGCGG: the self-cleavage worked out at 0.27.
For the variant CCGCCUAACACUGCCAAUGCCGGUCCCAAGCCCGGACAAAUGUGGAGGGGGCGG, the self-cleavage came to 1.03.
For CCGCCUAACACUGCCAAUGCCGGUCCCAAGCCCGGAAAAAUGUGGAGGGGGCGG, the self-cleavage is 0.98.
Regarding CCGCCUAACACUGCCAAUGCCGGUCCCAAGCCCGGAGAAAUGUGGAGGGGGCGG, the self-cleavage is 1.02.
Turning to CCGCCUAACACUGCCAAUGCCGGACCCAAGCCCGGAUAAAACUGGAGGGGGCGG, the self-cleavage worked out at 0.05.
With CCGCCUAACACUGCCAAUGCCGGGCCCAAGCCCGGAUAAAACUGGAGGGGGCGG the figure was 0.02.
On to CCGCCUAACACUGCCAAUGCCGGCCCCAAGCCCGGAUAAAACUGGAGGGGGCGG, for which the self-cleavage was determined as 0.05.
With CCGCCUAACACCGCCAAUGCCGGUCCCAAGCCCGGAUAAAAAUGGAGGGGGCGG the figure was 0.1; with CCGCCUAACACAGCCAAUGCCGGUCCCAAGCCCGGAUAAAAAUGGAGGGGGCGG, 0.15.
Regarding CCGCCUAACACGGCCAAUGCCGGUCCCAAGCCCGGAUAAAAAUGGAGGGGGCGG, the self-cleavage turned out to be 0.09.
As for CCGCCUAACACUGCCAAAGCCGGUCCCAAGCCCGGAUAAAUGUGGAGGGGGCGG, the self-cleavage came out at 0.92.
For the variant CCGCCUAACACUGCCAACGCCGGUCCCAAGCCCGGAUAAAUGUGGAGGGGGCGG, the self-cleavage was found to be 0.93.
With CCGCCUAACACUGCCAAGGCCGGUCCCAAGCCCGGAUAAAUGUGGAGGGGGCGG, the self-cleavage worked out at 0.86.
With CCGCCUAACACUGCCAAUGCCGGUCCCAAGCCCGGAUAAAACUGGAGGGAGCGG the figure was 0.14; with CCGCCUAACACUGCCAAUGCCGGUCCCAAGCCCGGAUAAAACUGGAGGGCGCGG, 0.15; with CCGCCUAACACUGCCAAUGCCGGUCCCAAGCCCGGAUAAAACUGGAGGGUGCGG, 0.32.
CCGCCUAACACUGCCAAUGCCGGUCCCAAGCCCGGAUAAAACUAGAGGGGGCGG: the self-cleavage was found to be 0.24.
For CCGCCUAACACUGCCAAUGCCGGUCCCAAGCCCGGAUAAAACUUGAGGGGGCGG, the self-cleavage worked out at 0.11.
Regarding CCGCCUAACACUGCCAAUGCCGGUCCCAAGCCCGGAUAAAACUCGAGGGGGCGG, the self-cleavage was 0.19.

The values are drawn from the RNAGym collection of RNA variant scans (doi:10.1002/anie.201605470).
